Results on five compounds are retold here after ChEMBL document CHEMBL3992520, “Development of the First Two-Pore Domain Potassium Channel TWIK-Related K+ Channel 1-Selective Agonist Possessing in Vivo Antinociceptive Activity” (J Med Chem, 2017).

A short description of data set [1]: Half life in rat liver microsomes at 40 mM in presence of NADPH-cofactor by HPLC analysis. Type of data set: ADME, microsome. A general note: Liver microsomes are a subcellular fraction often used to study metabolism.
Data set [2] deals with Mus musculus. The data set is described as follows: Antinociceptive activity in CD1 mouse assessed as inhibition of acetic acid-induced writhes at 10 mg/kg, sc pretreated for 15 mins followed by acetic acid challenge measured within 20 mins relative to control. Type of data set: functional. The method in brief:
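Male CD1 mice (20-25 g), n=8 per group, dosed at 10 mg/kg s.c. or with vehicle (5% Tween 80 in 0.9% saline). Dosing was 15 min before i.p. 0.6% acetic acid (10 mL/kg). Abdominal writhes were counted for 20 min. Effect = (mean control writhes − mean test writhes)/mean control writhes ×100.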

The test system of data set [3] is Mus musculus. The data set is described as follows: Antinociceptive activity in CD1 mouse assessed as increase in thermal-stimulus induced paw withdrawal latency at 60 mg/kg, sc measured after 30 mins by hot plate method relative to control. Type of data set: functional. An outline of the steps: (§1)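 Male CD1 mice (20-25 g), n=8 per group, given 60 mg/kg s.c. After 5 min acclimatization on a plate at room temperature, mice were placed on a 52 °C hotplate. Latency to forepaw or hindpaw licking or hindpaw flicking was recorded, with a 30 s cut-off. Latency was taken after two consecutive stable baselines, then 30 and 45 min post-dose. Effect = (postdrug − predrug latency)/predrug latency ×100.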
On the technique in general: Thermal pain tests record how soon the animal reacts.

Data set [4] addresses T1, Potassium channel subfamily K member 2 (Homo sapiens) (UniProt O95069).
T1 sequence (whole entry): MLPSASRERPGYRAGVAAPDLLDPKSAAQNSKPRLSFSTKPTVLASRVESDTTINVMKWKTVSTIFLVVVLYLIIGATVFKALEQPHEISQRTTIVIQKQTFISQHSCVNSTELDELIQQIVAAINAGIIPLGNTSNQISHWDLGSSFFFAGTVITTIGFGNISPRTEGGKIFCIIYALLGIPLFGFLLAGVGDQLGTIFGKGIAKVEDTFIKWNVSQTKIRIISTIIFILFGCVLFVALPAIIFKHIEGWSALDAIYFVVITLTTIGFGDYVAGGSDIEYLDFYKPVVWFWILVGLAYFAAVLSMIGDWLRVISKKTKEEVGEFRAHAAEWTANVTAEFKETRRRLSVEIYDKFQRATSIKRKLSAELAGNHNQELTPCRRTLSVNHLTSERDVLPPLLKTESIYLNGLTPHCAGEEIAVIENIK
The data set is described as follows: Agonist activity at human TREK1 expressed in HEK293 cells assessed as increase in K+ current at 20 uM measured at +60 mV by whole-cell patch clamp method relative to control. The class given is cell-based. The method in brief: (§2)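 Human TREK-1 (kcnk2) in pIRES2-eGFP was stably expressed in HEK-293 cells under G418 selection, and cells were used 4–48 h after plating. Bath (mM): 140 NaCl, 10 TEA-Cl, 5 KCl, 3 MgCl2, 1 CaCl2, 10 HEPES, pH 7.4. Pipette (mM): 155 KCl, 3 MgCl2, 5 EGTA, 10 HEPES, pH 7.2. Holding was −80 mV, with a step to −100 mV then a 400 ms ramp to +60 mV every 5 s. Read-out was the ratio Imax/I0 taken from I/V curves. Stocks were 20 mM in DMSO.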

Data set [5] has as its system Liver. The experiment in a line: Drug metabolism in rat liver microsomes assessed as (E)-2-cyano-3-(1H-indol-2-yl)acrylic acid formation at 40 mM in presence of NADPH-cofactor measured after 24 hrs by HPLC analysis. Type of data set: ADME, microsome. The following applies: 40000 µM. An outline of the steps:
(§3)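 Incubation mix: rat liver microsomes (20 mg/mL stock), phosphate buffer pH 7.4 and NADPH (40 mM stock). Drug was added from a 40 mM DMSO stock. Samples were vortexed and incubated at 37 °C with stirring.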

Data set [6] relates to Mus musculus. The experiment in a line: Antinociceptive activity in CD1 mouse assessed as increase in thermal-stimulus induced paw withdrawal latency at 60 mg/kg, sc measured after 45 mins by hot plate method relative to control. The class given is functional. The method in brief:
as §1

For data set [7], the target named is T1, Potassium channel subfamily K member 2 (Homo sapiens). The experiment in a line: Agonist activity at human TREK1 expressed in HEK293 cells assessed as increase in K+ current at 100 uM measured at +60 mV by whole-cell patch clamp method relative to control. Type of data set: cell-based. An outline of the steps:
as §2
(Patch clamp records ionic current or voltage across a cell membrane.)

Data set [8] concerns Liver. The data set is described as follows: Drug level in rat liver microsomes treated with at 40 mM (E)-ethyl 2-cyano-3-(1H-indol-2-yl)acrylate measured after 24 hrs by HPLC analysis. The class given is ADME, microsome. The following applies: 40000 µM. An outline of the steps:
as §3

The target of data set [9] is T1, Potassium channel subfamily K member 2 (Homo sapiens). The experiment in a line: Agonist activity at human TREK1 expressed in xenopus oocytes assessed as increase in K+ current at 20 uM measured at 0 mV by double microelectrode method relative to control. Type of data set: cell-based.
The subject of data set [10] is Mus musculus. The data set is described as follows: Antinociceptive activity in wild-type C57Bl/6J mouse assessed as increase in thermal-stimulus induced paw withdrawal latency at 60 mg/kg, sc measured after 30 mins by hot plate method relative to control. Type of data set: functional. An outline of the steps:
(§4)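 TREK-1−/− and wild-type C57Bl/6J littermates came from heterozygous crosses, n=7. Dose was 60 mg/kg s.c. The 52 °C hotplate measured paw-lick latency, 30 s cut-off, with baseline from two stable pre-dose latencies.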

In data set [11] the test system is Liver. The data set is described as follows: Drug level in rat liver microsomes treated with at 40 mM (E)-ethyl 2-cyano-3-(furan-3-yl)acrylate measured after 24 hrs by HPLC analysis. Type of data set: ADME, microsome. The following applies: 40000 µM. The method in brief:
as §3

The test system of data set [12] is Mus musculus. The data set is described as follows: Antinociceptive activity in TREK1 deficient C57Bl/6J mouse assessed as increase in thermal-stimulus induced paw withdrawal latency at 60 mg/kg, sc measured after 45 mins by hot plate method relative to control. The class given is functional. The method in brief: as §4
Data set [13] deals with Potassium channel subfamily K member 9 (Homo sapiens) (UniProt Q9NPC2). The data set is described as follows: Agonist activity at TASK3 (unknown origin) expressed in HEK293 cells assessed as increase in K+ current at 100 uM measured at +60 mV by whole-cell patch clamp method relative to control. The class given is cell-based.
Data set [14] relates to Mus musculus. The experiment in a line: In vivo activation of TREK1 in C57Bl/6J mouse assessed as increase in thermal-stimulus induced paw withdrawal latency at 60 mg/kg, sc measured after 30 mins by hot plate method relative to control. Type of data set: functional. The method in brief:
as §4

The target of data set [15] is T2, Potassium channel subfamily K member 10 (Homo sapiens) (UniProt P57789).
T2 sequence (whole entry): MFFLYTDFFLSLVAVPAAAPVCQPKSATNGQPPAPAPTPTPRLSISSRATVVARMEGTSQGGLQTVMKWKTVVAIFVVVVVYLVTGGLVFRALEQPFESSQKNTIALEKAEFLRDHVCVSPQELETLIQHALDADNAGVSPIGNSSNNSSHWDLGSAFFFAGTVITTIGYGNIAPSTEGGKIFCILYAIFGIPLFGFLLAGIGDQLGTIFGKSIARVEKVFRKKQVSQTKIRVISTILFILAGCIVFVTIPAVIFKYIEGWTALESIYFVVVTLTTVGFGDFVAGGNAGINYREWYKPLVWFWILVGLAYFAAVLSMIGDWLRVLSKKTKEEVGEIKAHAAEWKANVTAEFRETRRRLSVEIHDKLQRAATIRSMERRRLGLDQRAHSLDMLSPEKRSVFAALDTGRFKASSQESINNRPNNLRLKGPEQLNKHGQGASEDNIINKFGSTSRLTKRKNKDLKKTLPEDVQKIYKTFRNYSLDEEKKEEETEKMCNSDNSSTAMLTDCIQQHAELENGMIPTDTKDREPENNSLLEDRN
The data set is described as follows: Agonist activity at TREK-2 (unknown origin) expressed in HEK293 cells assessed as increase in K+ current at 100 uM measured at +60 mV by whole-cell patch clamp method relative to control. The class given is cell-based.

Data set [16] relates to Mus musculus. The experiment in a line: In vivo activation of TREK1 in C57Bl/6J mouse assessed as increase in thermal-stimulus induced paw withdrawal latency at 60 mg/kg, sc measured after 45 mins by hot plate method relative to control. Type of data set: functional. An outline of the steps:
as §4

The subject of data set [17] is Mus musculus. The data set is described as follows: Antinociceptive activity in TREK1 deficient C57Bl/6J mouse assessed as increase in thermal-stimulus induced paw withdrawal latency at 60 mg/kg, sc measured after 30 mins by hot plate method relative to control. Type of data set: functional. The method in brief:
as §4

Data set [18] deals with T3, Potassium channel subfamily K member 4 (Homo sapiens) (UniProt Q9NYG8).
T3 sequence (whole entry): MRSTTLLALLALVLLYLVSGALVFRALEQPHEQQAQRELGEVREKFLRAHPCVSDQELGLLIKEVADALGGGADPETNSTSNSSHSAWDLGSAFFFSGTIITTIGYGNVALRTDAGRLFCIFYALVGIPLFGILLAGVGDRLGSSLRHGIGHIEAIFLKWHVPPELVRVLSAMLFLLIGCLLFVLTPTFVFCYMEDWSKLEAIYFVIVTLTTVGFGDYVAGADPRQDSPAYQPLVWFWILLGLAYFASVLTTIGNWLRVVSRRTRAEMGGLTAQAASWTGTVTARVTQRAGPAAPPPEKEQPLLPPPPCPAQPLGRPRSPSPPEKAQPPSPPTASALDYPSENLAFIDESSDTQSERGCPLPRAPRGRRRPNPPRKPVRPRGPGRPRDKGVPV
The data set is described as follows: Agonist activity at TRAAK (unknown origin) expressed in HEK293 cells assessed as increase in K+ current at 100 uM measured at +60 mV by whole-cell patch clamp method relative to control. The class given is cell-based.

Data set [19] has as its system Mus musculus. The experiment in a line: Antinociceptive activity in wild-type C57Bl/6J mouse assessed as increase in thermal-stimulus induced paw withdrawal latency at 60 mg/kg, sc measured after 45 mins by hot plate method relative to control. The class given is functional. An outline of the steps:
as §4

Data set [20] deals with Liver. The experiment in a line: Drug level in rat liver microsomes treated with at 40 mM (E)-ethyl 2-cyano-3-(3,4-dihydroxyphenyl)acrylate measured after 24 hrs by HPLC analysis. The class given is ADME, microsome. The following applies: 40000 µM. The method in brief:
as §3

Data set [21] concerns Liver. The data set is described as follows: Drug metabolism in rat liver microsomes assessed as (E)-2-cyano-3-(furan-3-yl)acrylic acid formation at 40 mM in presence of NADPH-cofactor measured after 24 hrs by HPLC analysis. The class given is ADME, microsome. The note with it: 40000 µM. An outline of the steps: as §3

Sequence of Potassium channel subfamily K member 9 (Homo sapiens) (Q9NPC2 whole entry): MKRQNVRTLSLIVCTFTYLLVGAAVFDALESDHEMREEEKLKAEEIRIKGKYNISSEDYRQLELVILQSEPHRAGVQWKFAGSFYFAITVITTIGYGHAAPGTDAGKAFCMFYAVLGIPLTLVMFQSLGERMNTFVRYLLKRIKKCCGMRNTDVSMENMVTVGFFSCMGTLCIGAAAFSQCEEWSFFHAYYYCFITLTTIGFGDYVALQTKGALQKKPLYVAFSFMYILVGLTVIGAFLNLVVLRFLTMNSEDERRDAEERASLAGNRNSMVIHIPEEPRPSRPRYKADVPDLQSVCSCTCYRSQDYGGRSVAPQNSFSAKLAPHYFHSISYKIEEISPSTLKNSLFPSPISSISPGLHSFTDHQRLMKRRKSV

Consider `CCOC(=O)/C(C#N)=C/c1cc2ccccc2[nH]1`, for which the half-life – broadly, how long it takes for the measured level to halve – in data set [1] was less than 4 min. In data set [2], the inhibition in vivo (as a rule, the drop in the measured response relative to a control, in per cent) at 10 mg/kg was 88.4%. Further, the Activity in data set [3] is 33.3%; in data set [6], 32.7%. Besides, the fold change (FC) in data set [4] worked out at 4.71. Moreover, the Drug metabolism entry in data set [5] is on record as “Metabolite_Detected”.

In the case of `N#C/C(=C\c1cc2ccccc2[nH]1)C(=O)O`, the fold change (FC) in [7] is 1.18; in data set [9], 2.44. Moreover, in data set [8], the Drug metabolism result is listed as “Metabolite_Detected”. In data set [2], the inhibition in vivo at 10 mg/kg was found to be 25.8%.

For `N#C/C(=C\c1ccoc1)C(=O)O`, the Activity in [10] is given as 121.2%; in [12] it was 75.4%; in [14], 36.6%; in [16], 19%; in data set [3], 56.4%; in [17] it was 78.1%. For the same compound, the Activity is given as 119.5% in data set [6] and 93.5% in data set [19]. Besides, the Drug metabolism result in data set [11] is “Metabolite_Detected”. Besides, the fold change (FC) in data set [7] worked out at 4.53; in data set [13], 1; in data set [9], 1.43; in data set [15], 1.8; in data set [18], 1.1. Besides, in data set [2], the inhibition in vivo at 10 mg/kg came out at 30.7%.

For `N#C/C(=C\c1ccc(O)c(O)c1)C(=O)O`, the fold change (FC) came to 1.5 in [7] and 1.23 in [9]. Also, the Activity amounted to 21.4% in data set [3] and 59.4% in data set [6]. Moreover, the Drug metabolism result in data set [20] was “Metabolite_Detected”.

In the case of `CCOC(=O)/C(C#N)=C/c1ccoc1`, the half-life in data set [1] was less than 4 min. For the same compound, the fold change (FC) in [7] was 2.09. The inhibition in vivo at 10 mg/kg in data set [2] was 55.9%. Besides, the Activity in data set [3] was 28.4%; in data set [6], 11.9%. Moreover, the Drug metabolism entry in [21] is “Metabolite_Detected”.
